Compound activity as filed in PubChem.
CD11b adhes enh: CD11b/CD18-fibrinogen binding enhancement; P05107+P11215; K562 CD11b/CD18 adhesion to fibrinogen, ATPlite luminescence; activation, % at 10 µM; 0.07% of 93,000 active; AID 1499;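 active means 10 µM primary screen giving 50% or more activity, confirmed by 40% or more on retest at that dose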
MT1-MMP txn act: activates MT1-MMP transcription. HT1080 MT1-MMP promoter luciferase reporter, luminescence, overnight; hits give high values. activation factor at 10 µM. 0.16% of 86,000 active. AID 750;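 active means activation factor of at least 2 for MT1-MMP transcription at 10 µM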
SF1 activator: activates the human nuclear receptor SF-1; CHO-K1 Gal4-SF-1 LBD luciferase reporter; % increase over DMSO SF-1-specific signal; activation, % at 10 µM; 1.9% of 65,000 active;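 active means activation above the mean activation of all tested compounds plus 3 SD, cut at about 50% in these data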
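Material: CHO-K1 cells with Gal4–hSF-1 LBD chimera plus Gal4-driven luciferase / Input: 4,000 CHO-K1 cells per well / Incubation: compound exposure 20 h at 37 °C / Signal: luminescence read 15 min after SteadyLite luciferase reagent, after room-temperature equilibration / Read-out: percent activation versus DMSO / Benchmarks: DMSO negative control and −SF1 background wells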
RORa activator: activators of human nuclear receptor RORA. P35398. CHO-K1 Gal4-RORA LBD luciferase reporter, luminescence; percent increase over mock-subtracted basal signal. activation, % at 10 µM. 1.5% of 65,000 active;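 active means activation above the mean of all tested compounds plus 3 SD, cut at about 49% in these data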;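 further: 0% = DMSO-treated RORA cells and 100% = added signal equal to DMSO minus mock-transfected cells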
Mac1 fbg inh: inhibitors of human CD11b/CD18 binding to fibrinogen; P05107+P11215; K562 CD11b/CD18 adhesion to fibrinogen, ATPlite luminescence; Mn2+ added to activate the integrin; inhibition, % at 10 µM; 0.54% of 93,000 active; AID 1497;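 active means primary inhibition of 50% or more at 10 µM, then 40% or more on retest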
TNAP act DEA: activators of human TNAP at intermediate phosphate acceptor | activation factor at 20 µM | purified TNAP, CDP-star luminescence, 100 mM DEA, 30 min; hits give high values; scale: 0 levamisole-inhibited, 1 vehicle-only enzyme | 64,000 tested, under 10 active | AID 813;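 active means activation factor of at least 2 at 20 µM, relative to controls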
* hit, by the source's call; . = no result given. Sampled rows, rich in hits. Any-hit rate of the full collection: about 2.1%.

SMILES	CD11b adhes enh	MT1-MMP txn act	SF1 activator	RORa activator	Mac1 fbg inh	TNAP act DEA
Cc1cc(-n2ccc(=O)[nH]c2=O)nc(-c2ccccc2)n1	-1	1.1	0	-3	-2	0.9
CCOC(=O)c1ccc(Oc2cc(C)nc(SC)n2)cc1	.	0.8	31	57*	.	0.9
CC(C)c1nnc(NC(=O)c2cccs2)s1	0	1.3	104*	76*	-39	0.9
CCSc1nnc(NC(=O)c2c(-c3ccccc3Cl)noc2C)s1	-2	1.1	4	-22	24	1
CC1CC(C)CN(S(=O)(=O)c2ccc(C(=O)Nc3nnc(-c4cccs4)o3)cc2)C1 (centres undefined)	-2	1.2	-43	-41	8	0.9
COc1ccccc1C(=O)Nc1ccc2c(c1)OCCO2	.	1.6	76*	33	.	0.9
CC(C)NC(=O)[C@@H]1C[C@H]1[C@@H](NC(=O)OCc1ccccc1)c1ccccc1	.	1.1	.	.	.	.
CCCCC(=O)Nc1ccc(F)c(Cl)c1	-2	1	11	-8	2	0.9
Fc1ccc(NC(=S)Nc2ccc(F)c(Cl)c2)cc1Cl	-7	.	.	.	92*	.
CC(=O)c1cc2c(=O)c3cc(C)ccc3oc2nc1C	9	1.2	38	58*	-43	0.9
O=C(NC(=S)NCc1ccccc1)c1ccc2c(c1)OCO2	2	.	.	.	-8	.
CCOc1ccc(-c2cc(C(=O)N3CCN(c4ccccn4)CC3)c3ccccc3n2)cc1	-6	0.9	91*	76*	82	0.9
CCOC(=O)c1[nH]c(C)c(C(=O)Nc2ccccc2F)c1C	.	1.2	83*	110*	.	0.9
COC(=O)c1ccc(NC(=O)Cc2ccccc2)cc1	1	1.2	71*	39	26	0.9
Cc1ccc(S(=O)(=O)c2c(C)nn(C(C)(C)C)c2OC(=O)c2ccc(Br)o2)cc1	-6	1	9	-18	54*	1
O=C(COc1ccccc1)Nc1nc(-c2ccc(S(=O)(=O)N3CCOCC3)cc2)cs1	26	1	1	-14	0	0.9
O=C(CN1CCN(Cc2ccccc2Cl)CC1)N/N=C/C=C/c1ccccc1[N+](=O)[O-]	5	.	.	.	2	.
COC(=O)c1ccc(C(NC(=O)OCc2ccccc2)/C(C)=C/[C@@H](C)C(=O)NC2CCCCC2)cc1 (some centres undefined)	.	1.1	.	.	.	.
CC1(C)NC(=O)N(CC(O)CN2CCCCC2)C1=O (centres undefined)	4	1.1	51*	9	4	0.8
O=C(Nn1cnc2ccccc2c1=O)c1ccccc1Cl	-3	1.3	65*	37	-1	1
CC1CN(c2ncnc3c2cnn3-c2ccc(Cl)cc2)CC(C)O1 (centres undefined)	-1	1.5	75*	67*	-13	1
Cc1cccc(N2CCN(C(=O)c3ccc(Cl)c(S(=O)(=O)NCc4ccco4)c3)CC2)c1C	-2	0.9	53*	51*	18	1
Cc1ccc(/C=c2/sc3n(c2=O)CCCN=3)o1	.	1.7	.	.	.	.
C[C@]1(C(=O)NCC2CC2)C=C[C@@H](Cc2ccccc2)N1C(=O)c1ccccc1	.	1.1	.	.	.	.
Cc1oc(-c2ccc(Cl)cc2)nc1CN1CCCC(C(=O)NCc2ccccn2)C1 (centres undefined)	-3	1.1	-6	-17	-6	1.1
SMILES	CD11b adhes enh	MT1-MMP txn act	SF1 activator	RORa activator	Mac1 fbg inh	TNAP act DEA
COc1ccc(C(CC(=O)O)NS(=O)(=O)c2ccc(C)cc2)cc1 (centres undefined)	0	1	.	.	51*	.
COc1ccc(CCNC(=O)c2ccc(CN3CCOCC3)cc2)cc1	-3	0.9	3	-4	1	1
CC(C)NC(=O)NC(=O)COC(=O)c1ccc(F)cc1F	3	.	.	.	-2	.
O=c1c2ccccc2nc2sc3ccccc3n12	.	1.8	57*	60*	.	.
CCS(=O)(=O)c1ccc2oc(Nc3ccccc3C)nc2c1	-2	1.4	66*	30	-13	0.9
O=c1oc2ccccc2cc1-c1nnc(NCc2ccco2)s1	35	1.6	.	.	-58	.
O=C(NCc1ccc(F)cc1)c1cc2n(n1)C(C(F)(F)F)CC(C1CC1)N2 (centres undefined)	4	1	48	64*	-7	1
Cn1c(SCc2ccccc2)nnc1-c1ccc2c(c1)OCO2	-3	1.4	36	55*	-13	1
Cn1c(SCC(=O)c2ccccc2)nnc1-c1cccc(N)c1	-6	1.5	.	.	-15	.
O=C(CCCN1CCOCC1)c1ccc2c(c1)OCCO2	0	1.5	56*	29	-14	0.9
CCOC(=O)C1CCCN(CCC(=O)Nc2ccc(C)cc2)C1 (centres undefined)	.	1.2	.	.	.	.
Cc1ccc2nc(-c3ccccc3)cn2c1	-7	0	-89	-89	69*	0.9
COC(=O)c1ccc(C(NC(=O)OCc2ccccc2)/C(F)=C/[C@@H](C)C(=O)NCc2nn(-c3ccccc3)nc2C)cc1 (some centres undefined)	.	1.5	.	.	.	.
COCCn1c(C(=O)N(C)C)cc2c1C[C@H]1CN(C(=O)c3ccccc3)[C@@](Cc3ccc(OC)cc3)(C(=O)OC)[C@@H]21	.	1.2	.	.	.	.
C=CCn1c(C)cc(C(=O)COC(=O)[C@@H](NC(=O)c2ccccc2Cl)C(C)C)c1C	-9	.	.	.	79*	.
CC(NC(=O)c1cc(-c2ccc3c(c2)OCO3)nc2ccccc12)C(C)(C)C (centres undefined)	0	1.1	.	.	-5	.
CCc1ccc(NC(=O)Nc2cccs2)cc1	-2	1.4	-2	-21	10	0.9
CC(=O)Nc1ccc(NC(=O)c2ccco2)cc1	-3	1.5	27	31	-16	0.9
c1ccc2c(c1)NC1(CCCC1)n1c-2nc2ccccc21	-3	1.7	59*	40	27	0.9
O=C(c1cc2c(s1)-c1ccccc1OC2)N1CCCC1	0	1.6	48	84*	4	1
CN(CCCNC(=O)c1cccn2c(=O)c3ccccc3nc12)Cc1ccccc1	0	.	.	.	-4	.
CCOC(=O)C1=C(Cc2ccc(C)cc2)C(=O)c2ccccc2C1=O	-7	1.2	.	.	90*	.
O=C(CC(Nc1ccccc1)C(=O)O)c1ccccc1 (centres undefined)	-1	0.8	35	59*	12	0.8
Cc1ccc(-c2cc(C(F)F)n3ncc(C(=O)Nc4c(C)nn(Cc5c(Cl)cccc5Cl)c4C)c3n2)cc1	116*	.	.	.	32	.
O=C(CCCOc1ccccc1)N1CCN(c2ccccn2)CC1	-3	0.8	26	56*	-22	0.9
Cc1ccccc1NS(=O)(=O)c1ccc(NC(=O)c2ccco2)cc1	1	1.1	0	-11	-15	0.9
